Experimental data taken from ChEMBL document CHEMBL1149132, “Structure-activity study of the ORL1 antagonist Ac-Arg-D-Cha-Qaa-D-Arg-D-p-ClPhe-NH2” (J Med Chem, 2004).

How the values were obtained:
Type in all cases: cell-based
[1] = target: Delta-type opioid receptor (Homo sapiens, UniProt P41143); experiment: Binding affinity against human opioid receptor delta 1 was determined using [3H]diprenorphine in vitro transfected to COS-1 cells
Outline: (§1)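 Competition binding with [3H]diprenorphine on membrane homogenates of COS-1 cells transiently transfected with human MOR or human DOR. Ki given as mean ± SEM from two or more separate experiments done in duplicate.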

Nociceptin receptor = Nociceptin receptor (Homo sapiens, UniProt P41146); experiment: Binding affinity against human opioid receptor like 1 (hORL) was determined using [leucyl-3H]nociceptin in vitro in CHO cells
Outline: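 Displacement of [leucyl-3H]nociceptin from membrane homogenates of CHO cells stably expressing recombinant human ORL1. Ki values are means ± SEM of two or more independent experiments, each in duplicate.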

Mu-type opioid receptor = Mu-type opioid receptor (Homo sapiens, UniProt P35372); experiment: Binding affinity against human Opioid receptor mu 1 (hMOR) was determined using [3H]diprenorphine in vitro transfected to COS-1 cells; outline: as §1
[2] = target: Kappa-type opioid receptor (Homo sapiens, UniProt P41145); experiment: Binding affinity against human Opioid receptor kappa 1 (hKOR) was determined using [3H]diprenorphine in vitro in CHO cells
Outline: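 Competition binding with [3H]diprenorphine on membrane homogenates of CHO cells stably expressing recombinant human KOR. Ki reported as mean ± SEM of two or more separate experiments, each run in duplicate.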

Kappa-type opioid receptor, sequence (P41145 whole entry): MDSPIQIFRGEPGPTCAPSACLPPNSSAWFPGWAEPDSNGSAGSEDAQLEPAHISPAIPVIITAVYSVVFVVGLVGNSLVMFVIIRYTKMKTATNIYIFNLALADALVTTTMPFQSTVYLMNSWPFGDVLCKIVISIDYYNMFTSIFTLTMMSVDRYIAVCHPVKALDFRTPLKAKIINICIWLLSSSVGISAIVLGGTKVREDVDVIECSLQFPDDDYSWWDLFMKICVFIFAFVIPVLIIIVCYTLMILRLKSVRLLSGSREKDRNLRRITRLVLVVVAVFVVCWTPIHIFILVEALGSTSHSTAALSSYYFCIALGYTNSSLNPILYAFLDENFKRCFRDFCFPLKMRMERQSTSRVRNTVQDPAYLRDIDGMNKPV
Delta-type opioid receptor, sequence (P41143 whole entry): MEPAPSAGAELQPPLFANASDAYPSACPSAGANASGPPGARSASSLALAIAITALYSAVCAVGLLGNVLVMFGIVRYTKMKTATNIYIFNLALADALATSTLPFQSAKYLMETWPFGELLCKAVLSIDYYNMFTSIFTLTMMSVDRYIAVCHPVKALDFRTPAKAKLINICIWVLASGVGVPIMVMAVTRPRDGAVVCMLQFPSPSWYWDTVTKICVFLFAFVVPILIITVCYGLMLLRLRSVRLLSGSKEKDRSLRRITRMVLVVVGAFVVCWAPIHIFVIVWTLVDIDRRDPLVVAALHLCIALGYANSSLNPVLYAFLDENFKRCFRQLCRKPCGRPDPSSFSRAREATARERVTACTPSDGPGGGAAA
Nociceptin receptor, sequence (P41146 whole entry): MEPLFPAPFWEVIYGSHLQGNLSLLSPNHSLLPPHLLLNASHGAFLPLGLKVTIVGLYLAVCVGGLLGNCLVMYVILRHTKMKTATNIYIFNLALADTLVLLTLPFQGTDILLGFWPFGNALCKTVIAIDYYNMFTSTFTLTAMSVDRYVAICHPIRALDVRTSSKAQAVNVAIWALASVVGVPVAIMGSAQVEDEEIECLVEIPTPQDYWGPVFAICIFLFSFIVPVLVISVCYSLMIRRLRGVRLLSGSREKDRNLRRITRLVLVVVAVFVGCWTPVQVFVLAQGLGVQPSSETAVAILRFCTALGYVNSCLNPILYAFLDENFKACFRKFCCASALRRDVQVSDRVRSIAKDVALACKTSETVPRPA
Mu-type opioid receptor, sequence (P35372 whole entry): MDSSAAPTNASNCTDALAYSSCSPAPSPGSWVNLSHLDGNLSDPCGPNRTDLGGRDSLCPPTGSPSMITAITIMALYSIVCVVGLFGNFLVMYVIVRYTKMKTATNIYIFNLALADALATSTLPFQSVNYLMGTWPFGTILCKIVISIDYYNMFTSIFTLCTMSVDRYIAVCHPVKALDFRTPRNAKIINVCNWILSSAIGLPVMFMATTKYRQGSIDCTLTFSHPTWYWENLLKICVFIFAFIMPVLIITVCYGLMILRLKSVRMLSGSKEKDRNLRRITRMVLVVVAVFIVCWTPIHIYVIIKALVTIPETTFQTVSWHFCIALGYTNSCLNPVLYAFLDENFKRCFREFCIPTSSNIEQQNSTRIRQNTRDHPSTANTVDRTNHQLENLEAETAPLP

SMILES	Ki [1] [µM]	Ki (Nociceptin receptor) [nM]	Ki (Mu-type opioid receptor) [nM]	Ki [2] [nM]
CC(=O)N[C@@H](CCCN=C(N)N)C(=O)N[C@H](CC1CCCCC1)C(=O)N[C@H]1CC[C@H]2CCC[C@@H](C(=O)N[C@H](CCCNC(N)=O)C(N)=O)N2C1=O	> 5	> 5000	> 5000	> 5000
CC(=O)N[C@@H](CCCNC(N)=O)C(=O)N[C@H](CC1CCCCC1)C(=O)N[C@H]1CC[C@H]2CCC[C@@H](C(=O)N[C@H](CCCN=C(N)N)C(=O)N[C@H](Cc3ccc(Cl)cc3)C(N)=O)N2C1=O	> 5	72	2560	4270
CC(=O)N[C@@H](CCCN=C(N)N)C(=O)N[C@H](CC1CCCCC1)C(=O)N[C@H]1CC[C@H]2CCC[C@@H](C(=O)N[C@H](CCCN=C(N)N)C(=O)N[C@H](Cc3ccc(Cl)cc3)C(N)=O)N2C1=O	> 5	27	90	105
CC(=O)N[C@@H](CCCN=C(N)N)C(=O)N[C@H](CC1CCCCC1)C(=O)N[C@H]1CC[C@@H]2SC[C@@H](C(=O)N[C@H](CCCN=C(N)N)C(=O)NC(Cc3ccc(Cl)cc3)C(N)=O)N2C1=O (stereo not given in full)	0.222	34	53	78
CC(=O)N[C@@H](CCCN=C(N)N)C(=O)N[C@H](CC1CCCCC1)C(=O)N[C@H]1CC[C@H]2CCC[C@@H](C(=O)N[C@H](CCCNC(N)=O)C(=O)N[C@H](Cc3ccc(Cl)cc3)C(N)=O)N2C1=O	> 5	> 5000	> 5000	> 5000
